Efflux pump mplx – inhibitors of Candida efflux pumps in yeast, primary screen, S. cerevisiae, Nile Red, multiplex; actives 0.44% (n = 330,000); inhibition, % at 10 µM; AID 485275, 2010; S. cerevisiae Candida pump triplex;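 active = plate passing quality check with inhibition over a set limit, or well fluorescence over plate mean plus 4 SD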;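 note: Nile Red retained in pooled yeast measured as flow cytometry median fluorescence; 0% = buffer negative control and 100% = Enniatin B positive control; higher means more Nile Red kept so more efflux inhibition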
HDAC3 inh – HDAC3 deacetylase inhibitors, primary screen, biochemical, fluorescence, cell-free homogeneous | Histone deacetylase 3 (Homo sapiens), O15379 | actives 0.15% (n = 320,000) | recombinant HDAC3, fluorogenic peptide/trypsin coupled | inhibition, % at 8.3 µM; in the data active = inhibition above about 26%, passing the limit was not always enough; inconclusive = no clear call, values can overlap the other calls
Target sequence (O15379 whole entry, looked up): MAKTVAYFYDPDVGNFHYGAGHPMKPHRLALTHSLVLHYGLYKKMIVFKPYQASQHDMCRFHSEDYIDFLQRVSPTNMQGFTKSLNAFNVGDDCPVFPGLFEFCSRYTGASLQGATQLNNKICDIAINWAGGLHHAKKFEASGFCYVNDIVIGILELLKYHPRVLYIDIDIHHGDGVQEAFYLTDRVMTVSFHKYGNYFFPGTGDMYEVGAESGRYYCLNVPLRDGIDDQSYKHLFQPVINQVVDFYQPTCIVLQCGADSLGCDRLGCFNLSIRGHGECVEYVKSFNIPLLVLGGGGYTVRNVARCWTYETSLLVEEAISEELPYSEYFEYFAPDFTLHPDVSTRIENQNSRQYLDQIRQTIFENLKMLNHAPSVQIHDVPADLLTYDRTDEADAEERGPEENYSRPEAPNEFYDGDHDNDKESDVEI
AI-2 QS mod – Vibrio harveyi AI-2 quorum sensing modulators, primary screen, JMH597 strain, luminescence/OD600 ratio | Vibrio harveyi JMH597 AI-2 luminescence/OD600 ratio, 9 h; stronger effect = lower value; strain lacks LuxN and CqsS sensors; 0 = neutral-control median | activity change, % at 7.5 µM | actives 0.4% (n = 300,000) | AID 2094, 2009; in the data active = activity change below about -75%, passing the limit was not always enough; inconclusive = no clear call, values can overlap the other calls;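 note: luminescence divided by OD600 gain over 9 h not by final OD600 alone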
T cruzi repl – inhibitors of intracellular T. cruzi growth, primary screen, luminescence, NIH3T3 host cells. T. cruzi beta-gal in NIH3T3, 90 h. inhibition, % (no concentration beside the values). actives 1.4% (n = 300,000);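 active = mean inhibition across valid replicates above about 55%, limit read from the data; inconclusive = mean below that limit but half or more replicates reach it; inactive = mean below it, under half of replicates reach it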;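 note: signal also drops with host cell toxicity which is not excluded here; 0% = plate median of DMSO wells and 100% = zero luminescence signal; higher percent means less beta-gal luminescence so fewer parasites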
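Read-out: Parasite load inhibition, % | Test system: Mouse NIH/3T3 fibroblasts infected with β-gal-expressing T. cruzi Tulahuen C4 | Amount: 5,000 cells/well | Medium: DMEM, 2% fetal bovine serum | Signal: GalScreen β-gal luminescence, detergent lysis, 60 min | Timing: 3 h attach, ≥90 h co-culture | Also added: Tulahuen C4 trypomastigotes, 5000/well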
PolyA inhibitor – polyadenylation inhibitors in yeast reporter cells, primary screen, luminescence, S. cerevisiae; AID 1875, 2009; actives 0.02% (n = 300,000); S. cerevisiae SKY197-pL101 polyadenylation reporter, beta-gal luminescence; efflux-impaired pdr1/pdr3 knockout yeast; score 100 = 6 SD above DMSO; activity score, % at 12 µM;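 active = lowest replicate activity score at least 50, where 100 means six control SD above control mean; inconclusive = lowest score under 50 but half or more replicates reach 50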;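 note: yeast exposed to compound for 9 h at 30 °C; higher score means more reporter readthrough which indicates perturbed polyadenylation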
Yeast cmpd fluor – counter-screen for efflux pump inhibitors: compound fluorescence; fluorescence ratio to DMSO, % at 10 µM; actives 4% (n = 1,700); shares compounds with Efflux pump mplx; S. cerevisiae AD/pABC3, flow cytometry;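 active = fluorescence ratio to DMSO above its plate's cutoff, the plate mean ratio plus 5 SD, cut at about 210% in these data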;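 note: unstained yeast with no Nile Red so the signal is compound autofluorescence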
CaMdr1 efflux inh – inhibitors of Candida albicans Mdr1 efflux, confirmation, flow cytometry, singleplex, Cherry Pick1 set. shares compounds with Efflux pump mplx. S. cerevisiae AD/CaMDR1, Nile Red efflux. inhibition, % at 10 µM. actives 1% (n = 1,700). AID 588518, 2011; in the data active = inhibition above about 26%;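 note: 0% = DMSO vehicle and 100% = reference inhibitor; higher means more Nile Red retained so more efflux inhibition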
CaCdr2 efflux inh – inhibitors of Candida albicans Cdr2 efflux pump, confirmation, S. cerevisiae AD/CaCDR2, flow cytometry, cherry pick 1, singleplex. shares compounds with Efflux pump mplx. Nile Red retention. Nile Red retention ratio vs DMSO, % at 10 µM. actives 4% (n = 1,700); in the data active = Nile Red retention ratio vs DMSO above about 190%;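 note: higher ratio means more blocking of Cdr2 efflux of the dye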
CaCdr1 efflux inh – inhibitors of Candida albicans Cdr1 efflux pump, confirmation, S. cerevisiae AD/CaCDR1, flow cytometry, cherry pick 1, singleplex; shares compounds with Efflux pump mplx; Nile Red efflux; inhibition, % at 10 µM; actives 1% (n = 1,700); AID 588522, 2011;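 active = inhibition above the screen-wide mean plus twice its standard deviation, cut at about 32% in these data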
Active calls of the source: *; u = inconclusive; x = not tested or not shown. Most compounds without a hit are left out; they make up all but 2.2% or so of the library.

SMILES	Efflux pump mplx	HDAC3 inh	AI-2 QS mod	T cruzi repl	PolyA inhibitor	Yeast cmpd fluor	CaMdr1 efflux inh	CaCdr2 efflux inh	CaCdr1 efflux inh
COc1ccc(-n2ncc3c2CC(C)(C)CC3NC(=O)c2ccnn2C)cc1 (configuration not stated)	0	3	25	-15	6	x	x	x	x
CC1CC(C)CN(CCOc2cccc(Cl)c2Cl)C1 (configuration not stated)	0	9	26	25	2	x	x	x	x
C[C@H](CO)N1C[C@H](C)[C@@H](CN(C)C(=O)Nc2ccccc2)Oc2ccc(NC(=O)Nc3ccccc3)cc2C1=O	0	-2	x	x	x	x	x	x	x
CCC(=O)NC(c1ccc(C)cc1)c1cc(Cl)c2cccnc2c1O (configuration not stated)	0	-3	x	x	x	x	x	x	x
COc1ccc(C(=O)COC(=O)c2cc(S(=O)(=O)N3CCCCC3)ccc2N2CCOCC2)c(OC)c1	0	10	11	46	-9	x	x	x	x
CC(C)Cc1nnc(NS(=O)(=O)Cc2ccccc2)s1	9.0*	-6	38	1	-4	108	0	106	0
COc1cccc(/C=C/C(=O)N2CC(C)OC(C)C2)c1OC (configuration not stated)	1.7*	0	x	-6	u	93	0	103	0
COc1ccc(OCc2cc(C(=O)N(C)C3CCOC3)no2)c(Cl)c1 (configuration not stated)	0	-6	23	-12	-12	90	0	94	0
O=C(Nc1ccc(N2CCCCC2)cc1)c1ccc([N+](=O)[O-])o1	0	1	x	4	-15	x	x	x	x
COc1ccc(Cl)cc1NC(=O)C/C(C)=N/NC(=O)c1ccccc1Cl	0	12	26	-6	-9	x	x	x	x
CCc1c(C)nc2c(OC)cccc2c1SCCC(=O)O	10*	-4	24	-20	-1	112	0	112	0
O=C(Cc1ccccc1[N+](=O)[O-])Nc1ccc2c(c1)OCO2	1.3*	-1	21	-11	1	103	0	89	0
Cc1ccc(N(CC(=O)Nc2cccc(Cl)c2C)S(C)(=O)=O)cc1	0	5	0	5	-12	x	x	x	x
COc1ccc(C(C(=O)NC(C)(C)C)N(CCO)C(=O)CCC(=O)Nc2cc(C)on2)cc1 (configuration not stated)	0	-1	5	1	7	97	0	102	0
CCN(CC)c1nc2ccccc2nc1-n1nc(C)cc1C	0	1	17	-6	5	x	x	x	x
CCN(c1ccccc1)S(=O)(=O)c1ccc(Cl)c(C(=O)NCc2ccco2)c1	0	-1	x	x	x	x	x	x	x
OC(COCC1COc2ccccc2O1)CN1CCN(c2ccccc2)CC1 (configuration not stated)	1.0*	x	20	20	-6	101	0	97	0
COc1ccc(OC)c(N/C(C)=C/C(=O)c2ccncc2)c1	0	2	-5	-5	-11	x	x	x	x
CCOC(=O)C1=CN(CC)S(=O)(=O)NC1c1ccc2ccccc2c1 (configuration not stated)	0	x	x	x	x	x	x	x	x
CCOc1ccc(S(=O)(=O)N(CC)CC)cc1NC(=O)c1ccc(N2CCCC2=O)cc1	0	5	22	34	-25	x	x	x	x
O=C(O[C@@H]1OC2COC(=O)c3cc(O)c(O)c(O)c3-c3c(cc(O)c(O)c3O)C(=O)O[C@@H]([C@H]1O)[C@@H]2O)c1cc(O)c(O)c(O)c1	0	9	17	9	u	x	x	x	x
CCCCCCCCn1ccc(=N)cc1	0.8*	5	-4	39	-8	97	0	108	0
CSc1ccccc1NC(=O)c1cc(-c2ccc3c(c2)OCO3)on1	1.6*	-3	20	3	5	89	0	105	0
Cc1c(C(=O)Nc2ccc3nc(N4CCOCC4)sc3c2)oc2ccccc12	0.8*	14	x	x	x	109	0	110	0
CCC(Sc1nc2cc(OC)c(OC)cc2c(=O)n1CCc1ccc(OC)c(OC)c1)C(=O)NCCOC (configuration not stated)	1.3*	0	x	4	-21	93	0	107	0
SMILES	Efflux pump mplx	HDAC3 inh	AI-2 QS mod	T cruzi repl	PolyA inhibitor	Yeast cmpd fluor	CaMdr1 efflux inh	CaCdr2 efflux inh	CaCdr1 efflux inh
Cc1cc(C(=O)Nc2ccc(Nc3ccccc3)cc2)ccc1[N+](=O)[O-]	0	0	-10	38	9	x	x	x	x
O=C(CCN1C(=O)/C(=C/c2ccc(Cl)cc2)SC1=S)NCCCn1ccnc1	0	3	15	-8	5	x	x	x	x
CCn1ncc(Br)c1C(=O)Nc1c(C)nn(Cc2c(F)c(F)c(F)c(F)c2F)c1C	0	14	9	x	x	x	x	x	x
CC(OC(=O)Cc1ccsc1)C(=O)Nc1ccc(C(N)=O)cc1 (configuration not stated)	0	x	x	x	x	x	x	x	x
CCc1ccc(N=C2NC(=O)/C(=C/c3cc(OC)c(O)c(OC)c3)S2)cc1	0.5*	-14	11	1	91*	126	0	101	0
COc1ccc(-c2nc(C(N)=O)c3[nH]c(=O)n(-c4ccccc4OC)c3n2)c(OC)c1	0	2	9	-2	-10	99	0	92	0
O=S(=O)(NC1CCCC1)c1ccc(S(=O)(=O)N2CCN(c3ccccc3)CC2)cc1	2.0*	-2	3	4	3	101	0	87	0
C[C@H](NC(=O)c1ccc(C(C)(C)C)cc1)C(=O)N1CCN(C/C=C/c2ccccc2)CC1	0.9*	13	x	x	x	92	0	94	0
Cc1cc2nc(CCN(Cc3cccnc3)C(=S)Nc3ccccc3)[nH]c2cc1C	0	0	-5	46	-14	x	x	x	x
COc1cc(OC)cc(-c2sc3ccc(OC)cc3c2-c2ccc(OCCN3CCOCC3)cc2)c1	160*	x	x	x	x	100	95*	102	128*
CCCCC(CC)Cn1c(O)c(/C=C2\C=NN=C2c2ccccc2)sc1=S (configuration not stated)	8.3*	-1	24	53	4	102	0	127	0
